Reference: ChEMBL document CHEMBL4316593 (Eur J Med Chem, 2019)
Active and inactive are the calls of the source. The calls are words filed in the database; no cut-off is given here.

Legend:
U-87 MG [1] = assay: Cytotoxicity against human U87 cells assessed as reduction in cell proliferation at 100 uM measured after 48 hrs by trypan blue dye-based cell counting analysis; type: functional; conditions: U-87MG ATCC
In short: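 Trypan blue viability assay. U87 (MEM, 10% FBS) or LN229 (DMEM, 5% FBS) cells were treated for 48hrs. Screening used 100 μM; the dose-response used 100, 75, 50, 25 and 10 μM. Cells were pelleted at 1200 rpm and live/dead cells counted by automated counter. Mortality % was taken relative to the DMSO control, and IC₅₀ derived from the dose-response curve. Cisplatin served as positive control.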

LN-229 = assay: Cell cycle arrest in human LN229 cells assessed as accumulation at G1/S-phase at cytotoxic IC50 measured after 48 hrs by propidium iodide staining based fluorescence cell imaging analysis; type: functional
In short: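 Cell cycle by PI staining. Cells seeded at 1×10^6 and grown overnight at 37°C, 5% CO₂, then exposed for 48hrs at their IC₅₀ concentration, with DMSO and cisplatin controls. Cells were trypsinized, washed in cold PBS and fixed in 70% ethanol at 4°C for 30 min. They were stained with PI in Triton X-100/RNase for 15 min at 37°C and imaged by fluorescence microscopy. Reported as mean ± S.E.M of triplicates.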

U-87 MG [2] = assay: Cell cycle arrest in human U87 cells assessed as change in PCNA gene expression at cytotoxic IC50 measured after 48 hrs […] relative to control; type: functional, U-87MG ATCC
In short: (§1)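 U87 expression profiling. Cells incubated 48hrs at 37°C, 5% CO₂ with the IC₅₀ concentration, alongside a cisplatin and an untreated control, in triplicate. RNA was isolated by one common protocol and profiled. DEGs were called with DESeq2 (q < 0.05, fold change > 1.5) and expressed as fold change versus untreated.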

U-87 MG [3] = assay: Cell cycle arrest in human U87 cells assessed as change in MCM3 gene expression at cytotoxic IC50 measured after 48 hrs […] relative to control; type: functional, U-87MG ATCC; in short: as §1
U-87 MG [4] = assay: Cell cycle arrest in human U87 cells assessed as change in GADD45A gene expression at cytotoxic IC50 measured after 48 hrs […] relative to control; type: functional, U-87MG ATCC; in short: as §1
U-87 MG [5] = assay: Induction of DNA damage in human U87 cells assessed as change in RPS27L gene expression at cytotoxic IC50 measured after 48 hrs […] relative to control; type: functional, U-87MG ATCC; in short: as §1
U-87 MG [6] = assay: Induction of DNA damage in human U87 cells assessed as change in BRCA1 gene expression at cytotoxic IC50 measured after 48 hrs […] relative to control; type: functional, U-87MG ATCC; in short: as §1
U-87 MG [7] = assay: Induction of apoptosis in human U87 cells assessed as change in ITPR2 gene expression at cytotoxic IC50 measured after 48 hrs […] relative to control; type: functional, U-87MG ATCC
In short: (§2)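 U87 cells grown in MEM with 10% FBS at 37°C, 5% CO2. Cells exposed to IC50 of test compound for 48 hrs, alongside untreated and cisplatin controls, each condition in triplicate. RNA isolated and profiled; differential expression called with DESeq2 (q-value < 0.05, fold change > 1.5), fold change versus untreated.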

[8] = Inhibition of RTK/PI3K/AKT/mTOR signaling in human U87 cells assessed as down regulation of WDR62 gene expression at cytotoxic IC50 measured after 48 hrs relative to control; type: cell-based; conditions: U-87MG ATCC
In short: (§3)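 Cells were exposed for 48hrs at 37°C in humidified 5% CO₂ to the compound at its previously determined IC₅₀, with Cisplatin at its IC₅₀ and an untreated negative control alongside. Each condition was run in triplicate. RNA was isolated from all samples by the same protocol. Genes were called differentially expressed by DESeq2 at q-value < 0.05 and fold change > 1.5.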

[9] = Inhibition of RTK/PI3K/AKT/mTOR signaling in human U87 cells assessed as down regulation of LAMA2 gene expression at cytotoxic IC50 measured after 48 hrs relative to control; type: cell-based; conditions: U-87MG ATCC; in short: as §2
[10] = Inhibition of RTK/PI3K/AKT/mTOR signaling in human U87 cells assessed as down regulation of MAFF gene expression at cytotoxic IC50 measured after 48 hrs relative to control; type: cell-based; conditions: U-87MG ATCC; in short: as §3
[11] = Inhibition of RTK/PI3K/AKT/mTOR signaling in human U87 cells assessed as down regulation of KIF1BP gene expression at cytotoxic IC50 measured after 48 hrs relative to control; type: cell-based; conditions: U-87MG ATCC; in short: as §2
[12] = Inhibition of RTK/PI3K/AKT/mTOR signaling in human U87 cells assessed as down regulation of ZNF106 gene expression at cytotoxic IC50 measured after 48 hrs relative to control; type: cell-based; conditions: U-87MG ATCC; in short: as §3
[13] = Inhibition of RTK/PI3K/AKT/mTOR signaling in human U87 cells assessed as down regulation of SIDT2 gene expression at cytotoxic IC50 measured after 48 hrs relative to control; type: cell-based; conditions: U-87MG ATCC; in short: as §3
[14] = Inhibition of RTK/PI3K/AKT/mTOR signaling in human U87 cells assessed as up regulation of FAM131C gene expression at cytotoxic IC50 measured after 48 hrs relative to control; type: cell-based; conditions: U-87MG ATCC; in short: as §3
[15] = Inhibition of RTK/PI3K/AKT/mTOR signaling in human U87 cells assessed as up regulation of ZNF395 gene expression at cytotoxic IC50 measured after 48 hrs relative to control; type: cell-based; conditions: U-87MG ATCC
[16] = Inhibition of RTK/PI3K/AKT/mTOR signaling in human U87 cells assessed as up regulation of erythrocyte membrane protein band 4.1 gene expression at cytotoxic IC50 measured after 48 hrs relative to control; type: cell-based
[17] = Inhibition of RTK/PI3K/AKT/mTOR signaling in human U87 cells assessed as up regulation of regulator of chromosome condensation 2 gene expression at cytotoxic IC50 measured after 48 hrs relative to control; type: cell-based; conditions: U-87MG ATCC
[18] = Inhibition of RTK/PI3K/AKT/mTOR signaling in human U87 cells assessed as up regulation of keratinocyte associated protein 3 gene expression at cytotoxic IC50 measured after 48 hrs relative to control; type: cell-based
[19] = Inhibition of RTK/PI3K/AKT/mTOR signaling in human U87 cells assessed as up regulation of MRG domain binding protein gene expression at cytotoxic IC50 measured after 48 hrs relative to control; type: cell-based; conditions: U-87MG ATCC; in short: as §3
[20] = Inhibition of RTK/PI3K/AKT/mTOR signaling in human U87 cells assessed as up regulation of EPS8 like 2 gene expression at cytotoxic IC50 measured after 48 hrs relative to control; type: cell-based; conditions: U-87MG ATCC; in short: as §3
[21] = Inhibition of RTK/PI3K/AKT/mTOR signaling in human U87 cells assessed as up regulation of melanoma inhibitory activity 2 gene expression at cytotoxic IC50 measured after 48 hrs relative to control; type: cell-based; conditions: U-87MG ATCC
[22] = Inhibition of RTK/PI3K/AKT/mTOR signaling in human U87 cells assessed as up regulation of AHNAK2 gene expression at cytotoxic IC50 measured after 48 hrs relative to control; type: cell-based; conditions: U-87MG ATCC; in short: as §3
[23] = Inhibition of RTK/PI3K/AKT/mTOR signaling in human U87 cells assessed as up regulation of AGRN gene expression at cytotoxic IC50 measured after 48 hrs relative to control; type: cell-based; conditions: U-87MG ATCC; in short: as §3
[24] = Inhibition of RTK/PI3K/AKT/mTOR signaling in human U87 cells assessed as up regulation of KCMF1 gene expression at cytotoxic IC50 measured after 48 hrs relative to control; type: cell-based; conditions: U-87MG ATCC; in short: as §3

## CC(=O)C(=NNc1ccccc1C#N)C(C)=O
U-87 MG [1]
  Activity: Active
LN-229
  Activity: Active
U-87 MG [2]
  fold change (FC): 1.668
U-87 MG [3]
  fold change (FC): 1.427
U-87 MG [4]
  fold change (FC): -0.9679
U-87 MG [5]
  fold change (FC): 2.121
U-87 MG [6]
  fold change (FC): 2.408
U-87 MG [7]
  log2FC: -3.745
[8]
  log2FC: -1.86
[9]
  log2FC: -1.14
[10]
  log2FC: -1.1
[11]
  log2FC: -0.96
[12]
  log2FC: -0.749
[13]
  log2FC: -0.671
[14]
  log2FC: 2.04
[15]
  log2FC: 1.89
[16]
  log2FC: 1.26
[17]
  log2FC: 1.06
[18]
  log2FC: 1.03
[19]
  log2FC: 0.97
[20]
  log2FC: 0.818
[21]
  log2FC: 0.695
[22]
  log2FC: 0.621
[23]
  log2FC: 0.578
[24]
  log2FC: 0.499
